We go through 25 molecules from ChEMBL document CHEMBL1130321, “Synthesis and in vitro activity of 3 beta-substituted-3 alpha-hydroxypregnan-20-ones: allosteric modulators of the GABAA receptor” (J Med Chem, 1997).

The target of assay [1] is GABA-A receptor; anion channel. In words: Ability to allosterically modulate the binding of [35S]TBPS to gamma-aminobutyric-acid A receptor in rat brain cortical P2 membranes. Format: cell membranes, Membrane. The procedure, abridged: (§1)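 Rat cortical P2 membranes washed in 200 mM NaCl/50 mM Na-K phosphate pH 7.4. Incubated with 2 nM [35S]TBPS, 5 µM GABA and compound at nine concentrations from 1 nM to 10 µM final (DMSO 0.5% final), 90 min at room temperature. Nonspecific binding was defined with 2 µM unlabeled TBPS. Read-out was filtration and scintillation counting. IC50 and Imax came from partial or full inhibition fits chosen by F-test. Values are mean ± SEM of 3-9 experiments.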

The species named for the next assay is Rattus norvegicus. As to the kind of experiment: Percent of maximal extent of inhibition was calculated by fitting [35S]TBPS inhibition data to a sigmoid function (rat brain cortical P2 membranes). Format: functional. The procedure, abridged: as §1

One may read the IC50 as the concentration at which inhibition is half-maximal. Higher therefore signals weaker potency.

On to `CC(=O)[C@H]1CC[C@H]2[C@@H]3CC[C@H]4C[C@@](O)(CBr)CC[C@]4(C)[C@H]3CC[C@]12C`, for which the IC50 in assay [1] was found to be 224 nM. Moreover, the Imax in the assay filed under Rattus norvegicus was 44%.

In assay [1], `CC(=O)[C@H]1CC[C@H]2[C@@H]3CC[C@H]4C[C@@](O)(CI)CC[C@]4(C)[C@H]3CC[C@]12C` registered an IC50 of 702 nM. Also, in the assay filed under Rattus norvegicus, the Imax was 50%.

Regarding `CN1C(=O)CN=C(c2ccccc2)c2cc(Cl)ccc21`, the Imax in the assay filed under Rattus norvegicus was 49%.

The molecule `CC[C@@]1(O)CC[C@@]2(C)[C@@H](CC[C@@H]3[C@@H]2CC[C@]2(C)[C@@H](C(C)=O)CC[C@@H]32)C1` had an IC50 in assay [1] of 257 nM. Further, the Imax in the assay listed under Rattus norvegicus is 69%.

In turn, `CC(=O)[C@H]1CC[C@H]2[C@@H]3CC[C@@H]4C[C@@](O)(CCl)CC[C@]4(C)[C@H]3CC[C@]12C` displayed an IC50 in assay [1] of 243 nM. Moreover, in the assay filed under Rattus norvegicus, the Imax was 103%.

In assay [1], `CCC[C@@]1(O)CC[C@@]2(C)[C@@H](CC[C@@H]3[C@@H]2CC[C@]2(C)[C@@H](C(C)=O)CC[C@@H]32)C1` registered an IC50 of 173 nM. Also, in the assay filed under Rattus norvegicus, the Imax was 42%.

In assay [1], `CC[C@@]1(O)CC[C@@]2(C)[C@H](CC[C@@H]3[C@@H]2CC[C@]2(C)[C@@H](C(C)=O)CC[C@@H]32)C1` came in with a half-inhibitory concentration (IC50) of 135 nM. Further, in the assay filed under Rattus norvegicus, the Imax is 95%.

As for `C#C[C@@]1(O)CC[C@@]2(C)[C@H](CC[C@@H]3[C@@H]2CC[C@]2(C)[C@@H](C(C)=O)CC[C@@H]32)C1`, the Imax in the assay listed under Rattus norvegicus is 101%.

As for `CC(=O)[C@H]1CC[C@H]2[C@@H]3CC[C@H]4C[C@@](O)(CF)CC[C@]4(C)[C@H]3CC[C@]12C`, the IC50 in assay [1] worked out at 228 nM. Also, in the assay filed under Rattus norvegicus, the Imax was 79%.

In assay [1], `C=C[C@@]1(O)CC[C@@]2(C)[C@H](CC[C@@H]3[C@@H]2CC[C@]2(C)[C@@H](C(C)=O)CC[C@@H]32)C1` showed an IC50 of 43 nM. In addition, in the assay filed under Rattus norvegicus, the Imax was 103%.

For the molecule `CC(=O)[C@H]1CC[C@H]2[C@@H]3CC[C@H]4C[C@@](O)(CC(N)=O)CC[C@]4(C)[C@H]3CC[C@]12C`, in assay [1], the IC50 was above 10000 nM. In addition, the Imax in the assay listed under Rattus norvegicus was 28%.

Take `C#C[C@@]1(O)CC[C@@]2(C)[C@@H](CC[C@@H]3[C@@H]2CC[C@]2(C)[C@@H](C(C)=O)CC[C@@H]32)C1`: the concentration for half-maximal inhibition (IC50) in assay [1] turned out to be 64 nM. For the same molecule, in the assay listed under Rattus norvegicus, the Imax is 93%.

Take `C#CC[C@@]1(O)CC[C@@]2(C)[C@H](CC[C@@H]3[C@@H]2CC[C@]2(C)[C@@H](C(C)=O)CC[C@@H]32)C1`: the concentration for half-maximal inhibition (IC50) in assay [1] was 214 nM. In addition, the Imax in the assay listed under Rattus norvegicus was 101%.

Take `CC(=O)[C@H]1CC[C@H]2[C@@H]3CC[C@@H]4C[C@](C)(O)CC[C@]4(C)[C@H]3CC[C@]12C`: the Imax in the assay filed under Rattus norvegicus is 104%.

For the molecule `C=C=CC[C@@]1(O)CC[C@@]2(C)[C@@H](CC[C@@H]3[C@@H]2CC[C@]2(C)[C@@H](C(C)=O)CC[C@@H]32)C1`, the IC50 in assay [1] was 365 nM. In addition, in the assay listed under Rattus norvegicus, the Imax is 57%.

The molecule `CCCOC[C@@]1(O)CC[C@@]2(C)[C@@H](CC[C@@H]3[C@@H]2CC[C@]2(C)[C@@H](C(C)=O)CC[C@@H]32)C1` yielded a half-maximal inhibitory concentration (IC50) in assay [1] of 655 nM. The Imax in the assay filed under Rattus norvegicus is 94%.

As to `CC(=O)[C@H]1CC[C@H]2[C@@H]3CC[C@H]4C[C@@](O)(CCl)CC[C@]4(C)[C@H]3CC[C@]12C`, the IC50 in assay [1] was 71 nM. Besides, the Imax in the assay filed under Rattus norvegicus was 33%.

The molecule `COC[C@@]1(O)CC[C@@]2(C)[C@H](CC[C@@H]3[C@@H]2CC[C@]2(C)[C@@H](C(C)=O)CC[C@@H]32)C1` displayed an IC50 in assay [1] of 40 nM. In addition, the Imax in the assay listed under Rattus norvegicus is 103%.

Turning to `C#CC[C@@]1(O)CC[C@@]2(C)[C@@H](CC[C@@H]3[C@@H]2CC[C@]2(C)[C@@H](C(C)=O)CC[C@@H]32)C1`, the half-inhibitory concentration (IC50) in assay [1] was found to be 50 nM. Moreover, the Imax in the assay listed under Rattus norvegicus is 43%.

Consider `C=CCC[C@@]1(O)CC[C@@]2(C)[C@@H](CC[C@@H]3[C@@H]2CC[C@]2(C)[C@@H](C(C)=O)CC[C@@H]32)C1`, for which the IC50 in assay [1] was determined as 325 nM. In the assay listed under Rattus norvegicus, the Imax was 59%.

Take `C=C[C@@]1(O)CC[C@@]2(C)[C@@H](CC[C@@H]3[C@@H]2CC[C@]2(C)[C@@H](C(C)=O)CC[C@@H]32)C1`: the half-inhibitory concentration (IC50) in assay [1] was 120 nM. Moreover, the Imax in the assay filed under Rattus norvegicus is 94%.

As to `C=CC[C@@]1(O)CC[C@@]2(C)[C@@H](CC[C@@H]3[C@@H]2CC[C@]2(C)[C@@H](C(C)=O)CC[C@@H]32)C1`, the IC50 in assay [1] was found to be 231 nM. Further, the Imax in the assay filed under Rattus norvegicus was 59%.

As for `CCOC[C@@]1(O)CC[C@@]2(C)[C@@H](CC[C@@H]3[C@@H]2CC[C@]2(C)[C@@H](C(C)=O)CC[C@@H]32)C1`, in assay [1], the IC50 stood at 230 nM. The Imax in the assay filed under Rattus norvegicus was 104%.

In turn, `COC[C@@]1(O)CC[C@@]2(C)[C@@H](CC[C@@H]3[C@@H]2CC[C@]2(C)[C@@H](C(C)=O)CC[C@@H]32)C1` came in with a 50% inhibitory concentration (IC50) in assay [1] of 76 nM. In the assay listed under Rattus norvegicus, the Imax was 104%.

`CC(C)(C)OC(=O)c1ncn2c1C1CCCN1C(=O)c1c(Br)cccc1-2` (configuration not stated) yielded an IC50 in assay [1] of 6.1 nM. Besides, the Imax in the assay listed under Rattus norvegicus is 27%.
